Source: PubChem (several laboratories)
Runt-SMMHC FRET – Runt domain-CBFb-SMMHC interaction inhibition; Q01196+Q13951; Cerulean-Runt/Venus-CBFb-SMMHC FRET ratio 530/480, 1 h; inhibition, % at 20 µM; 220,000 compounds, 0.74% hits; AID 1434;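 active = mean inhibition across duplicate retests at 20 µM reaching about 50%, limit read from the data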;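 note: 0% = DMSO wells and 100% = wells with excess untagged CBFb-SMMHC; inhibitors lower the FRET ratio by blocking Runt binding to CBFb-SMMHC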
Target sequence (Q01196 whole entry, looked up, the tested form may be a part): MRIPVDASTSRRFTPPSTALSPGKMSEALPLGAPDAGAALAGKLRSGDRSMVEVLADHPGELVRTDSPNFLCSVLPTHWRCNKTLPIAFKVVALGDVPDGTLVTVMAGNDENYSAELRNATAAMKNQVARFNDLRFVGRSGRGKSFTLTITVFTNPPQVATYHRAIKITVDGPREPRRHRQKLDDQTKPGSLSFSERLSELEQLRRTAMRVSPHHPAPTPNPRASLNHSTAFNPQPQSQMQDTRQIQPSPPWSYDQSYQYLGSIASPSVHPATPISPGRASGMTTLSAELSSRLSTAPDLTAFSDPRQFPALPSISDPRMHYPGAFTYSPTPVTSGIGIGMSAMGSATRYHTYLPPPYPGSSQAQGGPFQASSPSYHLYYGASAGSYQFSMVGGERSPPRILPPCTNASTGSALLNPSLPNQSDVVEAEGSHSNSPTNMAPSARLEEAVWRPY
Target sequence (Q13951 whole entry, looked up, the tested form may be a part): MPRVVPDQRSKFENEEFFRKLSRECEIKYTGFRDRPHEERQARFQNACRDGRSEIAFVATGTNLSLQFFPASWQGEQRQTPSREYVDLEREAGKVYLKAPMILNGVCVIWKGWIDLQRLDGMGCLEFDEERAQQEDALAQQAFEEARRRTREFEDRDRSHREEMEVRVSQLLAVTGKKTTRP
RanGTP-Imp inh – disruptors of Ran-importin-beta complex formation – biochemical, FRET, CFP-Ran, YFP-importin-beta, homogeneous, primary screen; 300,000 compounds, 1.1% hits; cell-free CFP-Ran/YFP-importin-beta FRET ratio; AID 2216; inhibition, % (test concentration not listed);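 active = more than half of the replicate wells show a fall in the fluorescence ratio signal beyond about 16%, limit read from the data, passing the limit was not always enough; inconclusive = exactly half of the replicate wells pass the set limit; inactive = fewer than half of replicates pass the limit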;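 note: 0% = DMSO wells and 100% = Ran loaded with GDP instead of GTP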
Runt-CBFb FRET – inhibitors of human RUNX1 Runt domain binding to CBFb; AID 1496; inhibition, % at 20 µM; Q01196+Q13951; Cerulean-Runt/Venus-CBFb FRET ratio 530/480, 1 h; 220,000 compounds, 0.46% hits;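 active = inhibition over about 50% at 20 µM in the single-dose screen, limit read from the data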;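 note: 0% = DMSO wells and 100% = excess unlabeled CBFb competitor control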
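System: Cerulean-labeled Runt domain protein | Quantity: 100 nM of each labeled protein | Schedule: 1 h compound exposure, room temperature | Detection: Fluorescence energy transfer, 422 nm excitation, 530/480 nm emission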
CaV13 ICDI inh – Primary screen for inhibitors of IQ motif and Ca2+-dependent inactivation inhibitor domain binding in CACNA1D, Förster resonance energy transfer in living cells, …; HEK cells, CFP/YFP FRET ICDI-IQ, plate reader, 10 min; percent FRET-ratio fall versus neutral wells; inhibition, % at 12.3 µM; 340,000 compounds, 0.098% hits; AID 743397;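 active = mean replicate inhibition of at least 30% and at least 1% of replicates passing that level; inconclusive = only one of the two criteria is met; inactive = neither criterion is met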;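 note: 0% = median of the neutral control wells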
RUNX1 CBFb TR – inhibitors of human RUNX1 Runt domain binding to CBFb; shares compounds with Runt-CBFb FRET; TR-FRET RUNX1 Runt domain-CBFb binding; inhibition, % at 20 µM; 480 compounds, 20% hits; in the data active = inhibition above about 40%
The depositor's hits bear a star; ? = inconclusive; . = no result shown. Only some compounds are listed: those with a hit (about 1.2% of all), similar ones and a draw of the others.

SMILES | Runt-SMMHC FRET | RanGTP-Imp inh | Runt-CBFb FRET | CaV13 ICDI inh | RUNX1 CBFb TR
COc1ccc(-c2nc3c(c(=O)c4ccccc4n3C)c(=O)n2Cc2ccccc2)cc1 | 4 | -1 | 53* | -3 | 61*
CC(C)N1CCc2c(sc(N)c2C#N)C1 | 142* | 68* | 59* | -5 | -3
COc1ccc(OCc2nnc(SCC(=O)Nc3ccc(C)cc3)o2)cc1 | . | 5 | . | -3 | .
COc1ccc(N/C=C2/Sc3ccccc3NC2=O)cc1 | 54* | 1 | 61* | -3 | 14
CN1C(=O)c2cccc(NC(=O)CCc3ccccc3)c2C1=O | -4 | 8 | 0 | -7 | .
COC(=O)C1=C(C)N(C)C(=NCc2ccc(C(F)(F)F)cc2)NC1c1ccc(C(F)(F)F)cc1 (centres undefined) | . | . | . | -3 | .
N#CC1=C(N)Oc2cc(N)ccc2C1c1cc(Br)cs1 (centres undefined) | . | -9 | . | -6 | .
COc1ccccc1NS(=O)(=O)c1cc(NC(=O)c2cccs2)ccc1N1CCCC1 | 28 | -2 | 50* | -15 | 7
COc1ccc(C2c3ccc(O)cc3Oc3ncn4nc(-c5ccccn5)nc4c32)cc1 (centres undefined) | . | ? | 53* | 54* | -4
CCCCC(=O)Nc1nnc(S(=O)(=O)N2CCCCCC2)s1 | . | 2 | . | -3 | .
COC(=O)c1ccc(COC(=O)CNS(=O)(=O)c2ccc(C)cc2)cc1 | -3 | 0 | -1 | -4 | .
CCOC(=O)C1CCCN(Cc2sccc2C)C1 (centres undefined) | -1 | 3 | 3 | . | .
Oc1ccc(/C=N/N=C(c2ccccc2)c2ccccc2)c(O)c1O | 46 | . | 57* | -5 | 63*
COCCOC(=O)c1c(N)n(CCCN2CCOCC2)c2nc3ccccc3nc12 | 97* | 11 | 51* | -3 | -4
COC(=O)Cc1cc(=O)n2[nH]c(SC)nc2n1 | -1 | ? | 0 | -3 | .
C[C@@H]1ON(C)[C@H]2C[C@H]3c4cc(Nc5ccccc5)ccc4CCN3C[C@@H]12 | . | . | . | -5 | .
COc1ccc(NC(=O)c2cc(-c3cc(F)ccc3OCC3CCCO3)n[nH]2)c(C)c1 (centres undefined) | . | . | . | -6 | .
N=c1c(C(=O)NCC2CCCO2)cc2c(=O)n3ccccc3nc2n1Cc1ccco1 (centres undefined) | . | 73* | . | -6 | .
Cc1cc(=O)[nH]c2nnc(-c3ccc(Cl)cc3)n12 | . | ? | . | -4 | .
CC(C)N1CCc2c(sc(NC(=S)NC(=O)c3ccccc3)c2C#N)C1 | 60* | 162* | 19 | -2 | .
CCOC(=O)c1c(/N=C/N(C)C)sc(/C=N/Nc2ccccc2)c1-c1ccc(Cl)cc1 | 119* | -39 | 58* | -4 | -12
CCOC(=O)c1cnc(-n2nc(C)cc2C)nc1Nc1ccc2c(c1)OCO2 | -2 | . | 73* | . | -8
Cc1ccc(S(=O)(=O)c2cc3c(=O)n4ccccc4nc3n(CC3CCCO3)c2=N)cc1C (centres undefined) | 106* | 154* | 98* | 3 | 29
CC(=O)c1cc2ccccc2oc1=O | . | . | . | -5 | .
O=C(CN1CCCCC1)Nc1ccc(NC(=O)c2ccc(Cl)cc2)cc1Cl | 1 | -3 | -2 | -5 | .
SMILES | Runt-SMMHC FRET | RanGTP-Imp inh | Runt-CBFb FRET | CaV13 ICDI inh | RUNX1 CBFb TR
Cn1ccnc1Sc1nc2ccccc2nc1NS(=O)(=O)c1ccccc1 | 73* | ? | 61* | -6 | 54*
CCN1CCN(C(=O)CSc2cc(=O)n(CC)c3ccccc23)CC1 | -1 | 37* | -1 | -8 | .
CCn1nc(NS(=O)(=O)c2ccc(NC(C)=O)cc2)c2cc3cc(C)ccc3nc21 | . | 7 | . | -3 | .
O=c1c2ccccc2sn1-c1nccs1 | 80* | 8 | 50* | -12 | -8
Cn1c(SCC(=O)N2CCCC2)nnc1-c1cnccn1 | 1 | 0 | 1 | -6 | .
O=C(NCCN1CCOCC1)N1c2ccccc2Sc2ccccc21 | 5 | 3 | -2 | -3 | .
CC(=O)c1ccc(OC(=O)CCc2nc3ccccc3s2)cc1 | 37 | -3 | 59* | -5 | 42*
CCOC(=O)c1cc(-c2ccccc2)sc1NC(=O)CSc1nncs1 | -2 | 0 | -5 | -6 | .
Cc1cc(C)nc(SCNC(=O)c2ccccc2)n1 | 18 | -6 | 69* | -8 | -14
CC(C)(C)NC(=O)NC(=O)CN1CCN(S(=O)(=O)c2ccc3c(c2)OCCO3)CC1 | 2 | 3 | -1 | -2 | .
C/C(=N/NC(=O)c1cc(O)c(O)c(O)c1)c1ccc([N+](=O)[O-])cc1 | 50 | 9 | 54* | -4 | 67*
COC(=O)c1c(-c2c(Cl)cccc2Cl)noc1C(=O)NNC(=O)N(C)C | -6 | 2 | 3 | -1 | .
COC(=O)CC1C(=O)NC2CCCCC2N1C(=O)CCl (centres undefined) | -6 | 4 | 51* | -5 | 35
CN1c2ccsc2C(O)=C(C(=S)Nc2ccc(F)c(Cl)c2)S1(=O)=O | . | 124* | 85* | -5 | -14
CN(c1cccnc1)c1ccc(NC(=O)Cc2cn(Cc3ccccc3)c3ccccc23)cc1Br | . | . | . | -1 | .
CCc1c(C)c(C#N)c2nc3ccccc3n2c1Nc1c(C)n(C)n(-c2ccccc2)c1=O | 92* | 40* | 56* | -5 | 24
CCC1CCCCN1C(=O)CCC(=O)Nc1nnc(C(F)(F)F)s1 (centres undefined) | . | 3 | . | -7 | .
CN(CCCC(=O)N1CCCC(C(N)=O)C1)S(=O)(=O)c1ccc(F)cc1 (centres undefined) | . | 4 | . | -4 | .
CCC(C)(C)n1nnnc1C(c1ccc(C)cc1)N1CCN(C(=O)c2ccco2)CC1 (centres undefined) | 2 | 4 | -4 | -4 | .
CCOCCCn1c(=N)c(C(=O)NCCN2CCOCC2)cc2c(=O)n3cccc(C)c3nc21 | . | . | . | 15 | .
CC(=O)Nc1ccc(/C=N/NC(=O)c2cccc(S(=O)(=O)N3CCOCC3)c2)cc1 | 3 | -1 | 0 | -4 | .
Cc1ccc(C(=O)NNc2cc(=O)n(C)c(=O)n2C)cc1C | 49 | 28* | 20 | -7 | .
Cc1cc(C)c(NC(=S)N(CCN(C)C)Cc2cccs2)c(C)c1 | -8 | -2 | -1 | 0 | .
Cc1nn(-c2ccc(Cl)cc2)c(=O)c2ccccc12 | 5 | -2 | 2 | -4 | .
COC(=O)C1=C(C)N(Cc2ccc(C(F)(F)F)cc2)C(=NCc2ccc(OC)cc2)NC1c1ccccc1C(F)(F)F (centres undefined) | . | . | . | -4 | .
CC(C)S(=O)(=O)C1=NSC2=NC(=O)/C(=C\c3ccc(-c4cccc(C(=O)O)c4)o3)C(=N)N21 | 66 | . | 60* | -23 | 21
CC(c1ccccc1C(O)c1ccccc1)N(C)C (centres undefined) | 0 | 3 | 57* | -9 | -14
